# Results from different studies.
# Target: Protein-tyrosine kinase 6 (PTK6, Homo sapiens, UniProt Q13882)
Structure (SMILES),assay,setting,quantity,result
Cc1ccc(C(=O)NCc2ccsc2)cc1C#Cc1cn(C(C)C)c2ncnc(N)c12,"enzyme activity, inhibitor",1 µM,activity vs control,7%
O=C(Nc1cnn(-c2csc(C(=O)NC3COC3)c2)c1)Nc1c(F)cccc1Cl,"enzyme activity, inhibitor",5 µM,remaining activity,85.7%
COc1cc(/C=C/C(=O)CC(=O)/C=C/c2ccc(O)c(OC)c2)ccc1O,"enzyme activity, inhibitor",1 µM,activity vs control,85%
CC(=O)C1=C(C)N(c2cccc(C(F)(F)F)c2)C(=O)N[C@@H]1c1ccc(C#N)nc1,"cell-free assay, competition with immobilised ligand",1 µM,remaining binding,100%
CC/C(=N\NC(=O)NCc1cccc(O)c1)c1ccc(O)c(C)c1O,"enzyme activity, inhibitor",0.1 µM,inhibition,-3%
CCN(CC)CCNC(=O)c1c(C)[nH]c(/C=C2\C(=O)Nc3ccc(F)cc32)c1C,"enzyme activity, inhibitor",0.3 µM,inhibition,6%
O=C(O)[C@@H]1[C@@H](Cn2nnc3ccccc3c2=O)CC[C@H]1C(=O)c1ccc(OCCC2CCOCC2)cc1,"cell-free assay, competition with immobilised ligand",1 µM,remaining binding,99%
FC(F)(F)Oc1cccc(-c2cnc3ccc(-c4ccncc4)nn23)c1,"enzyme activity, inhibitor, radiometric",5 µM,activity vs control,70%
CN(C)C1CCN(CC#Cc2nn(C3CCCC3)c3nc(NCc4ccccc4)ncc23)C1 (stereo not drawn),"enzyme activity, inhibitor, FRET",1 µM,inhibition,1%
Cc1cc(NC(=O)c2cccc3cc(-c4cccc5[nH]nc(N)c45)ccc23)ccc1F,"enzyme activity, inhibitor",0.1 µM,activity vs control,97%
CNC(=O)c1cc2c(Oc3ccc(NC(=O)C4(C(=O)Nc5ccc(F)cc5)CC4)cc3)ccnc2cc1OC,"enzyme activity, inhibitor, radiometric",1 µM,inhibition,98%
CCN(CC)c1ccc(C2=NNC(=O)CC2C)cc1[N+](=O)[O-] (stereo not drawn),"enzyme activity, inhibitor",10 µM,remaining activity,105%
Nc1ncnc2occ(-c3ccc(NC(=O)Nc4cc(C(F)(F)F)ccc4F)cc3)c12,"cell-free assay, inhibitor",20 µM,remaining signal,20%
COc1cc(Nc2cnc(C#N)c(O[C@H](C)CN(C)C)n2)ncc1-c1cnn(C)c1,"enzyme activity, inhibitor, radiometric",1 µM,remaining activity,98%
CCC(=O)N[C@H]1CC[C@@H](C(=O)N(C)c2ccc(-c3nc4ccccc4o3)cc2)C1,"cell-free assay, competition with immobilised ligand",1 µM,remaining binding,100%
COc1cc2ncnc(Nc3ccc(Oc4ccccc4)c(C)c3C)c2cc1OC,"enzyme activity, inhibitor",1 µM,inhibition,93%
CCCOc1ccc([C@@H]2[C@@H](C(=O)O)[C@H](c3ccc4c(c3)OCO4)CN2CC(=O)Nc2c(CC)cccc2CC)cc1,"cell-free assay, competition with immobilised ligand",1 µM,remaining binding,83%
CC(C)(C)c1nc(-c2cccc(NS(=O)(=O)c3c(F)cccc3F)c2F)c(-c2ccnc(N)n2)s1,"enzyme activity, inhibitor, radiometric",1 µM,remaining activity,26%
CC(=O)N1CCC(c2ccc(C(=O)NC3=NCCN3)cc2C(F)(F)F)CC1,"cell-free assay, competition with immobilised ligand",1 µM,remaining binding,88%
CNC(=O)c1cc(Oc2ccc(NC(=O)Nc3ccc(Cl)c(C(F)(F)F)c3)cc2)ccn1,"enzyme activity, inhibitor",10 µM,inhibition,58%
O=C1CCc2cc(Nc3cc(OC4CCOCC4)c([N+](=O)[O-])cc3Cl)ccc2N1,"cell-free assay, competition with immobilised ligand",1 µM,remaining binding,100%
O=C1Nc2ccc(Cl)cc2C1=Cc1cc(Cl)c(O)c(Cl)c1,cell-free assay,0.5 µM,remaining signal,73.8%
CS(=O)(=O)c1cc(C2(NC(=O)c3cncc4c3cnn4-c3ccc(F)cc3)CC2)ccn1,"cell-free assay, competition with immobilised ligand",1 µM,remaining binding,80%
COc1cc(Cl)c(C(=O)N[C@@H](CN[C@H]2CC[C@@H](N)CC2)Cc2ccc(C#N)cc2)cc1-c1ccc(CN[C@H](C)c2ccc(C)cc2)o1,"enzyme activity, inhibitor",1 µM,remaining activity,98%
Nc1nc(Nc2ccc(S(N)(=O)=O)cc2)nn1C(=O)c1c(F)cccc1F,cell-free assay,0.5 µM,remaining signal,83.9%
O=C(N1CCS(=O)(=O)CC1)N1C[C@H](c2ccc(OC(F)(F)F)cc2)C[C@H](c2nc(C3CC3)no2)C1,"cell-free assay, competition with immobilised ligand",1 µM,remaining binding,100%
Cc1ccc(Nc2nccc(N(C)c3ccc4c(C)n(C)nc4c3)n2)cc1S(N)(=O)=O,"enzyme activity, inhibitor",0.3 µM,inhibition,23%
